From ChEMBL document CHEMBL3272049, “Estrogen potentiating activity of two spiro compounds having approximately similar molecular dimensions to stilbestrol” (1977)

Experiments:
Type in all cases: functional
Conditions in all cases: route intraperitoneal
Mus musculus [1] = test: Estrogenic activity in albino CFLP-ICI strain 1 mouse assessed as change in uterus weight at 0.1 mg/kg, ip qd for three consecutive days measured 24 hrs post last dose (reference value: 6.9 +/- 0.7 mg)
Mus musculus [2] = test: Estrogenic activity in albino CFLP-ICI strain 1 mouse assessed as change in uterus weight at 10 mg/kg, ip qd for three consecutive days measured 24 hrs post last dose (reference value: 6.9 +/- 0.7 mg)
Mus musculus [3] = test: Estrogenic activity in albino CFLP-ICI strain 1 mouse assessed as uterine ratio at 0.1 mg/kg, ip qd for three consecutive days measured 24 hrs post last dose relative to body weight
Mus musculus [4] = test: Estrogenic activity in albino CFLP-ICI strain 1 mouse assessed as uterine ratio at 10 mg/kg, ip qd for three consecutive days measured 24 hrs post last dose relative to body weight
Mus musculus [5] = test: Potentiation of stilbesterol-induced estrogenic activity in albino CFLP-ICI strain 1 mouse assessed as change in uterus weight at 0.01 mg/kg, ip qd for three consecutive days measured 24 hrs post last dose relative to control
In short: (§1)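 Mice received stilbestrol 0.01 mg/kg together with graded doses of spiro derivative, both in arachis oil, ip once daily at 10.00 h for three consecutive days; comparison group got stilbestrol alone. Killed by cervical dislocation 24 h after final dose. Uteri dissected free of fat, blotted and weighed. Uterine ratio = uterine weight (mg)/body weight (g) × 100; mean ± SE.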

Mus musculus [6] = test: Potentiation of stilbesterol-induced estrogenic activity in albino CFLP-ICI strain 1 mouse assessed as change in uterus weight at 10 mg/kg, ip qd for three consecutive days measured 24 hrs post last dose relative to control; in short: as §1
Mus musculus [7] = test: Potentiation of stilbesterol-induced estrogenic activity in albino CFLP-ICI strain 1 mouse assessed as change in uterus weight at 0.001 mg/kg, ip qd for three consecutive days measured 24 hrs post last dose relative to control; in short: as §1
Mus musculus [8] = test: Potentiation of stilbesterol-induced estrogenic activity in albino CFLP-ICI strain 1 mouse assessed as change in uterus weight at 0.1 mg/kg, ip qd for three consecutive days measured 24 hrs post last dose relative to control; in short: as §1
Mus musculus [9] = test: Potentiation of stilbesterol-induced estrogenic activity in albino CFLP-ICI strain 1 mouse assessed as uterine ratio at 0.01 mg/kg, ip qd for three consecutive days measured 24 hrs post last dose relative to body weight; in short: as §1
Mus musculus [10] = test: Potentiation of stilbesterol-induced estrogenic activity in albino CFLP-ICI strain 1 mouse assessed as uterine ratio at 10 mg/kg, ip qd for three consecutive days measured 24 hrs post last dose relative to body weight; in short: as §1
Mus musculus [11] = test: Potentiation of stilbesterol-induced estrogenic activity in albino CFLP-ICI strain 1 mouse assessed as uterine ratio at 0.001 mg/kg, ip qd for three consecutive days measured 24 hrs post last dose relative to body weight; in short: as §1
Mus musculus [12] = test: Potentiation of stilbesterol-induced estrogenic activity in albino CFLP-ICI strain 1 mouse assessed as uterine ratio at 0.1 mg/kg, ip qd for three consecutive days measured 24 hrs post last dose relative to body weight; in short: as §1
Mus musculus [13] = test: Estrogenic activity in albino CFLP-ICI strain 1 mouse assessed as change in uterus weight at 0.01 mg/kg, ip qd for three consecutive days measured 24 hrs post last dose (reference value: 6.9 +/- 0.7 mg)
Mus musculus [14] = test: Estrogenic activity in albino CFLP-ICI strain 1 mouse assessed as uterine ratio at 0.01 mg/kg, ip qd for three consecutive days measured 24 hrs post last dose relative to body weight

SMILES | Activity (Mus musculus [1]) | Activity (Mus musculus [2]) | Ratio (Mus musculus [3]) | Ratio (Mus musculus [4]) | Activity (Mus musculus [5]) | Activity (Mus musculus [6]) | Activity (Mus musculus [7]) | Activity (Mus musculus [8]) | Ratio (Mus musculus [9]) | Ratio (Mus musculus [10]) | Ratio (Mus musculus [11]) | Ratio (Mus musculus [12]) | Activity (Mus musculus [13]) | Ratio (Mus musculus [14])
O=C1CCC2(CC1)CCc1ccccc1C2=O | 10 mg | 6.9 mg | 78 | 64 | 37.1 mg | 36.5 mg | 29.9 mg | 30.7 mg | 377 | 293 | 306 | 293 |  | 
OC1CCC2(CC1)Cc1ccccc1C2O (configuration not stated) | 7.4 mg | 9.7 mg | 80 | 86 | 24.5 mg | 29.2 mg |  |  | 225 | 247 |  |  |  | 
CC/C(=C(/CC)c1ccc(O)cc1)c1ccc(O)cc1 [DIETHYLSTILBESTROL] |  |  |  |  |  |  |  |  |  |  |  |  | 17.5 mg | 167
